ChEMBL document CHEMBL1148712, “Design, synthesis, and SAR study of a series of N-alkyl-N'-[2-(aryloxy)-5-nitrobenzenesulfonyl]ureas and -cyanoguanidine as selective antagonists of the TPalpha and TPbeta isoforms of the human thromboxane A2 receptor” (J Med Chem, 2007)
Calls of active or inactive are those of the source. The rule behind the calls is not given here.

Assays:
Thromboxane A2 receptor [1] = target: T1, Thromboxane A2 receptor (Homo sapiens, UniProt P21731); experiment: Antagonist activity at human thromboxane A2 receptor isoform beta expressed in HEK293 cells assessed as inhibition of U46619-induced calcium mobilization; format: functional, cell-based
T1 sequence (P21731 whole entry): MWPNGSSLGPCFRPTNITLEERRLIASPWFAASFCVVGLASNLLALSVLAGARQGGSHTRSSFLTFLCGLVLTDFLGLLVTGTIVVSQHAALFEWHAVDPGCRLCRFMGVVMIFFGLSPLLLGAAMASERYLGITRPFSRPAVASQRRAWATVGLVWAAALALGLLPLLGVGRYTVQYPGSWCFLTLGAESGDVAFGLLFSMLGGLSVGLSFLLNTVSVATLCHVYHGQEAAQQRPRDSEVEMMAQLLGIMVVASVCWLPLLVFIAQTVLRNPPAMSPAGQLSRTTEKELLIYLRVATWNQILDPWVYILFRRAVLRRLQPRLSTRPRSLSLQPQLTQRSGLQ
Procedure, shortened: (§1)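 HA-tagged receptor stably overexpressed in HEK293 cells grown in DMEM with 10% FBS. Trypsinized cells washed in Krebs-HEPES pH 7.4, loaded 1 h with Fluo-4/AM (5 µg/mL), rinsed, 150 000 cells/well. Compound (10^-8 to 10^-5 M final) for 10 min before U46619 (1 µM final). Emission at 538; Triton/EGTA calibration, Kd 385 nM. IC50 by nonlinear regression, ≥3 curves.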

[2] = target: T2, Thromboxane A2 receptor (Homo sapiens) (UniProt P21731); experiment: Ratio of IC50 for thromboxane A2 receptor isoform alpha to IC50 for thromboxane A2 receptor isoform beta; format: functional
T2 sequence (whole entry): T1 sequence (P21731 whole entry)
Procedure, shortened: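 Selectivity index calculated as IC50 for TPα divided by IC50 for TPβ. Both IC50s come from U46619 (1 µM)-induced Fluo-4 [Ca2+]i assays in HEK293 cells stably overexpressing the respective isoform.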

Thromboxane A2 receptor [3] = target: T1, Thromboxane A2 receptor; experiment: Antagonist activity at human thromboxane A2 receptor isoform alpha expressed in HEK293 cells assessed as inhibition of U46619-induced calcium mobilization; format: functional, cell-based; procedure, shortened: as §1
Platelet = experiment: Inhibition of U46619-induced human platelet aggregation; format: functional, cell-based
Procedure, shortened: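 Turbidimetric Born method on PRP from 10 healthy donors aged 20-30, medication-free for 14 days. Platelets adjusted to 3 × 10⁸ cells/mL with PPP, stirred at 1000 rpm. Compound (10^-9 to 10^-5 M) preincubated 3 min at 37 °C, then U46619 (1 µM final). Maximum light transmission read 6 min after inducer; IC50 by nonlinear regression from ≥3 curves.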

[4] = target: T2, Thromboxane A2 receptor (Homo sapiens); experiment: Antagonist activity at human thromboxane A2 receptor isoform beta expressed in HEK293 cells assessed as inhibition of U46619-induced calcium mobilization at 0.1 uM; format: functional, cell-based
Procedure, shortened: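 HEK293 cells stably overexpressing HA-tagged TPβ, loaded 1 h with Fluo-4/AM (5 µg/mL) in Krebs-HEPES pH 7.4. Compound at 0.1 µM for 10 min, then U46619 (1 µM final). Fluorescence calibrated to [Ca2+]i with Triton X-100 and EGTA; response taken against the rise with U46619 alone.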

Structure (SMILES) | IC50 (Thromboxane A2 receptor [1]) [nM] | Ratio IC50 [2] | IC50 (Thromboxane A2 receptor [3]) [nM] | IC50 (Platelet) [nM] | Activity [4]
CCCCCNC(=O)NS(=O)(=O)c1cc([N+](=O)[O-])ccc1Oc1cccc(C)c1 | 223 | 11.3 | 2530 | – | –
COc1ccc(Oc2ccc([N+](=O)[O-])cc2S(=O)(=O)NC(=O)NC(C)(C)C)cc1 | 152 | 12.7 | 1940 | – | –
CC(C)(C)NC(=O)NS(=O)(=O)c1cc([N+](=O)[O-])ccc1Oc1ccc(I)cc1 | 401 | 5.4 | 2150 | – | –
CCCCCNC(=O)NS(=O)(=O)c1cc([N+](=O)[O-])ccc1Oc1cccc(Cl)c1 | 201 | 11.9 | 2390 | – | –
CCCCCNC(=O)NS(=O)(=O)c1cc([N+](=O)[O-])ccc1Oc1cccc(I)c1 | 885 | 5.1 | 4520 | – | –
Cc1cccc(Oc2ccc([N+](=O)[O-])cc2S(=O)(=O)NC(=O)NC(C)(C)C)c1 | 17 | – | 398 | 513 | Active
Cc1ccc(Oc2ccc([N+](=O)[O-])cc2S(=O)(=O)NC(=O)NC(C)C)cc1 | 843 | 10.4 | 8760 | – | –
CCCCNC(=O)NS(=O)(=O)c1cc([N+](=O)[O-])ccc1Oc1ccccc1C | 42 | 16.1 | 673 | – | –
CC(C)(C)NC(=O)NS(=O)(=O)c1cc([N+](=O)[O-])ccc1Oc1ccc(Cl)cc1 | 400 | 7.6 | 3050 | – | –
COc1cc(C)ccc1Oc1ccc([N+](=O)[O-])cc1S(=O)(=O)NC(=O)NC(C)(C)C | 52 | 10.2 | 528 | – | –
CC(C)(C)NC(=O)NS(=O)(=O)c1cc([N+](=O)[O-])ccc1Oc1ccc(Br)cc1 | 523 | 3.2 | 1660 | – | –
CCCCCNC(=O)NS(=O)(=O)c1cc([N+](=O)[O-])ccc1Oc1ccccc1Cl | 387 | 7.9 | 3060 | – | –
CC(C)(C)NC(=O)NS(=O)(=O)c1cc([N+](=O)[O-])ccc1Oc1ccccc1Br | 151 | 17 | 2580 | – | –
CCCCCNC(=O)NS(=O)(=O)c1cc([N+](=O)[O-])ccc1Oc1ccc(OCCC)cc1 | 4840 | 5.6 | 27200 | – | –
COc1cccc(Oc2ccc([N+](=O)[O-])cc2S(=O)(=O)NC(=O)NC(C)(C)C)c1 | 99 | 19.9 | 1970 | – | –
CCCCCNC(=O)NS(=O)(=O)c1cc([N+](=O)[O-])ccc1Oc1ccc(Cl)c(C)c1 | 565 | 6.6 | 3720 | – | –
Cc1cccc(Oc2ccc([N+](=O)[O-])cc2S(=O)(=O)NC(=O)NC(C)C)c1 | 205 | 12.9 | 2640 | – | –
CCCOc1ccc(Oc2ccc([N+](=O)[O-])cc2S(=O)(=O)NC(=O)NC(C)(C)C)cc1 | 875 | 12.3 | 10800 | – | –
CC(C)(C)NC(=O)NS(=O)(=O)c1cc([N+](=O)[O-])ccc1Oc1cccc(Cl)c1 | 73 | 9.6 | 698 | – | –
CCCNC(=O)NS(=O)(=O)c1cc([N+](=O)[O-])ccc1Oc1ccc(C)cc1 | 448 | 9.4 | 4220 | – | –

Structure (SMILES) | IC50 (Thromboxane A2 receptor [1]) [nM] | Ratio IC50 [2] | IC50 (Thromboxane A2 receptor [3]) [nM] | IC50 (Platelet) [nM] | Activity [4]
CCCCCNC(=O)NS(=O)(=O)c1cc([N+](=O)[O-])ccc1Oc1ccc(Br)cc1 | 120 | 8.4 | 1010 | – | –
CC(C)(C)NC(=O)NS(=O)(=O)c1cc([N+](=O)[O-])ccc1Oc1ccccc1Cl | 205 | 11.8 | 2420 | – | –
CCCCCNC(=O)NS(=O)(=O)c1cc([N+](=O)[O-])ccc1Oc1ccc(OC)cc1 | 446 | 6 | 2670 | – | –
CCCCCNC(=O)NS(=O)(=O)c1cc([N+](=O)[O-])ccc1Oc1ccc(I)cc1 | 302 | 7.2 | 2190 | – | –
CCCCCNC(=O)NS(=O)(=O)c1cc([N+](=O)[O-])ccc1Oc1ccc(Cl)cc1 | 98 | 8.9 | 871 | – | –
Cc1ccc(Nc2ccc([N+](=O)[O-])cc2S(=O)(=O)NC(=O)NC(C)(C)C)cc1 | – | 6.01 | – | – | –
CCCCNC(=O)NS(=O)(=O)c1cc([N+](=O)[O-])ccc1Oc1cccc(C)c1 | 155 | 12.3 | 1910 | – | –
CCCCCNC(=O)NS(=O)(=O)c1cc([N+](=O)[O-])ccc1Oc1ccc(OCC)cc1 | 749 | 18.1 | 13600 | – | –
Cc1cc(Oc2ccc([N+](=O)[O-])cc2S(=O)(=O)NC(=O)NC(C)(C)C)ccc1Cl | 111 | 9.6 | 1060 | – | –
CCOc1ccc(Oc2ccc([N+](=O)[O-])cc2S(=O)(=O)NC(=O)NC(C)(C)C)cc1 | 1100 | 17.5 | 19200 | – | –
Cc1ccccc1Oc1ccc([N+](=O)[O-])cc1S(=O)(=O)NC(=O)NC(C)(C)C | 233 | 16.1 | 3760 | – | –
CCCCCNC(=O)NS(=O)(=O)c1cc([N+](=O)[O-])ccc1Oc1ccccc1Br | 423 | 7.4 | 3130 | – | –
CCCCCNC(=O)NS(=O)(=O)c1cc([N+](=O)[O-])ccc1Oc1ccccc1C | 181 | 9 | 1630 | – | –
CC(C)(C)NC(=O)NS(=O)(=O)c1cc([N+](=O)[O-])ccc1Oc1cccc(Br)c1 | 59 | 11.6 | 683 | – | –
Cc1ccccc1Oc1ccc([N+](=O)[O-])cc1S(=O)(=O)NC(=O)NC(C)C | 501 | 17.5 | 8750 | – | –
CC(C)(C)NC(=O)NS(=O)(=O)c1cc([N+](=O)[O-])ccc1Oc1cccc(I)c1 | 95 | 4.9 | 470 | – | –
Cc1ccc(Oc2ccc([N+](=O)[O-])cc2S(=O)(=O)N/C(=N\C#N)NC(C)(C)C)cc1 | – | 3.6 | – | – | –
Cc1ccc(Oc2ccc([N+](=O)[O-])cc2S(=O)(=O)NC(=NC(C)(C)C)NC#N)cc1 | 579 | – | 2080 | – | –
CCCCCNC(=O)NS(=O)(=O)c1cc([N+](=O)[O-])ccc1Oc1cccc(Br)c1 | 413 | 14.2 | 5860 | – | –
